We go through one substance from PMC8068092 (Molecular pharmaceutics, 2020).

The subject of data set [1] is MDA-MB-468 (mtp53 R273H) and MCF7 (wtp53) xenografts. The experiment in a line: NIRF imaging in mice bearing bilateral MCF7/MDA-MB-468 xenografts. In kind it is in vivo, mouse.
The test system of data set [2] is MDA-MB-468 cells (mtp53) compared to MCF7 cells (wtp53). The experiment in a line: Cy5p53Tet cellular uptake by flow cytometry. The note with it: 2 h, 37 °C. In kind it is cell-based, human. In a few lines: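 MCF7 and MDA-MB-468 cells in DMEM with 10% FBS, seeded at 5 × 10^5 per well and held at 37 °C overnight. Medium swapped for vehicle, 100 or 500 nM Cy5-peptide for 2 h at 37 °C. Cells washed, trypsinized, pelleted and resuspended in PBS. 2 × 10^4 events per sample; geometric MFI taken.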
On the technique in general: Flow cytometry measures light scatter and fluorescence of single cells or particles in a stream.

Data set [3] relates to MDA-MB-468 cells (mtp53 R273H). The experiment in a line: Peptide cytotoxicity assay. The note with it: 500 nM Cy5p53Tet, 24 h, three independent experiments. In kind it is cell-based, human. The procedure, abridged:
(§1)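 Cells (1.25 × 10^5, 12-well) seeded the day before at 37 °C, then given 500 nM Cy5-peptide for 24 h. MTT (5 mg/mL solution) added for 1 h at 37 °C. Product dissolved in 0.04 N HCl/isopropanol, 5 min in the dark at room temperature. Absorbance read at 550 nm minus 620 nm background. Three independent experiments; mean ± SEM, t-test.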

The test system of data set [4] is MDA-MB-468 shp53 cells (mtp53 R273H knockdown). The experiment in a line: Cy5p53Tet uptake with and without shRNA depletion of mtp53. The format is cell-based, human. The following applies: 500 nM; for Reduction of Cy5p53Tet signal (relative ROI intensity) on depletion of mtp53: knockdown vs control. In a few lines: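 MDA-MB-468 shp53 knockdown induced with 8 μg/mL doxycycline for 7 days; p53 depletion checked by Western blot. Cells seeded at 2 × 10^5 per well 1 day before, then given 500 nM Cy5-peptide at 37 °C for 30 min, 2 h, 4 h or 24 h. Peptide removed, cells PBS-washed, Hoechst-stained (1 μg/mL, 5 min), confocal Z-stacks at 60×. Three independent experiments; mean + SEM, two-tailed t-test.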

Data set [5] has as its system MCF7 cells (wtp53). The experiment in a line: Peptide cytotoxicity assay. In kind it is cell-based, human. The following applies: 500 nM Cy5p53Tet, 24 h, three independent experiments. The procedure, abridged: as §1
The subject of data set [6] is MDA-MB-468 cells (mtp53 R273H) compared to MCF7 cells (wtp53). Put plainly: Cy5p53Tet cellular uptake by live cell imaging. In kind it is cell-based, human. The note with it: 500 nM, 2 h incubation, 37 °C; confocal microscopy, Nikon Element analysis, at least 200 cells per sample.
The test system of data set [7] is HCC70 cells (mtp53 R248Q). Put plainly: Peptide cytotoxicity assay. The following applies: 500 nM Cy5p53Tet, 24 h, three independent experiments. The format is cell-based, human. The procedure, abridged:
as §1

Data set [8] has as its system MCF-10A nonmalignant human mammary epithelial cells (wtp53). Put plainly: Peptide cytotoxicity assay. In kind it is cell-based. The following applies: 500 nM Cy5p53Tet, 24 h, three independent experiments.
[9] abbreviates: after intravenous administration, IVIS Spectrum.

Turning to “H-CysCy5-RKKRRQRRGEYFTLQIRGRER-FEMFRELNEALELK-OH [Cy5p53Tet]”, the “In vivo NIRF signal in MCF7 tumors” value in data set [1] (setting [9]) is recorded as “no signal was present”. Further, the “In vivo NIRF signal in MDA-MB-468 tumors” value in data set [1] (setting [9]) is recorded as “clearly observed”. The “Signal in healthy tissues (whole-body and resected tissue images)” value in data set [1] (liver, large intestines, small intestines, three mice) is on record as “significantly high levels of the signal in several healthy tissues”. Also, the “Geometric MFI, fold more uptake in MDA-MB-468 than in MCF7 cells” value is 1.58 fold in data set [2] (100 nM Cy5p53Tet) and 1.65 fold in data set [2] (500 nM Cy5p53Tet). The “Reduction of mitochondrial activity (MTT)” value in data set [3] is on record as 10.6%; in data set [5] it was 9.8%; in data set [7], 13.6%; in data set [8], “No significant reduction of mitochondrial activity”. The “Reduction of Cy5p53Tet signal (relative ROI intensity) on depletion of mtp53” value was 61% in data set [4] (30 min incubation), 63% in data set [4] (2 h incubation) and 67% in data set [4] (4 h incubation). Also, in data set [4] (24 h incubation), the “Difference of Cy5p53Tet signal between knockdown and control cells” value is on record as “no statistically significant difference”. Further, in data set [6], the “Uptake of Cy5p53Tet in MDA-MB-468 cells compared to MCF7 cells” value is on record as “twofold higher uptake”.
